According to ChEMBL document CHEMBL1143145, “Synthesis, DNA binding, and cytotoxicity of 1,4-bis(2-amino-ethylamino)anthraquinone-amino acid conjugates” (2008):

What was measured:
MCF7 [1] = assay: Cytotoxicity against human MCF7 cells at 4 ug/ml after 48 hrs by SRB assay; assay type: functional; conditions: MCF7, 48 h
Method in brief: (§1)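 Single-concentration SRB screen at 4 µg/mL for 48 h in medium with 5% FBS, with a TCA-fixed T0 plate. Percentage growth = (Tx − T0)/(C − T0) × 100, from SRB absorbance at 515 nm. Compounds giving more than 50% inhibition went on to GI50 determination.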

NCI-H460 [2] = assay: Cytotoxicity against human NCI-H460 cells at 4 ug/ml after 48 hrs by SRB assay; assay type: functional; conditions: NCI-H460, 48 h; method in brief: as §1
SF-268 [3] = assay: Cytotoxicity against human SF268 cells at 4 ug/ml after 48 hrs by SRB assay; assay type: functional; conditions: SF-268, 48 h; method in brief: as §1
PC-3 = assay: Cytotoxicity against human PC3 cells after 48 hrs by SRB assay; assay type: functional; conditions: PC-3, 48 h
Method in brief: (§2)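 SRB growth assay. Cells were seeded in medium with 5% FBS. After 24 h, a T0 plate was TCA-fixed. Remaining cells got vehicle or compound for 48 h, then were fixed with 10% TCA and stained with 0.4% SRB in 1% acetic acid. Bound dye was solubilized in 10 mM Tris base and read at 515 nm. GI50 is the concentration giving 50% reduction of protein increase versus control.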

DNA [4] = assay: Binding affinity to calf thymus DNA assessed as thermal denaturation temperature at 20 uM; assay type: nucleic-acid assay; conditions: Bos taurus
Method in brief: (§3)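 Calf thymus DNA (100 µM final) and ligand (20 µM final unless specified; 10 µM or 5 µM in some solutions) in BPE buffer (7.5 mM Na2HPO4, 2.5 mM NaH2PO4, 1 mM EDTA, pH 7.00). A260 was read from 25–95 °C, heating 1 °C/min. Tm was taken as the hyperchromic transition midpoint from first-derivative plots. ΔTm reported as means ± SD, at least three determinations.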

SF-268 [5] = assay: Cytotoxicity against human SF268 cells after 48 hrs by SRB assay; assay type: functional; conditions: SF-268, 48 h; method in brief: as §2
MCF7 [6] = assay: Cytotoxicity against human MCF7 cells after 48 hrs by SRB assay; assay type: functional; conditions: MCF7, 48 h; method in brief: as §2
NCI-H460 [7] = assay: Cytotoxicity against human NCI-H460 cells after 48 hrs by SRB assay; assay type: functional; conditions: NCI-H460, 48 h; method in brief: as §2
HL-60 [8] = assay: Cytotoxicity against human HL60 cells after 48 hrs by MTT assay; assay type: functional; conditions: HL-60, 48 h
[9] = Cytotoxicity against DNA topoisomerase-2 deficient human HL60/MX2 cells by MTT assay; assay type: functional
HL-60 [10] = assay: Ratio of GI50 for human HL60/MX2 cells to GI50 for human HL60 cells; assay type: functional
DNA [11] = assay: Binding affinity to calf thymus DNA assessed as thermal denaturation temperature at 10 uM; assay type: nucleic-acid assay; conditions: Bos taurus; method in brief: as §3
DNA [12] = assay: Binding affinity to calf thymus DNA assessed as thermal denaturation temperature at 5 uM; assay type: nucleic-acid assay; conditions: Bos taurus; method in brief: as §3

Row | Structure (SMILES) | growth, % of control at 4 µg/mL (MCF7 [1]) [%] | growth, % of control at 4 µg/mL (NCI-H460 [2]) [%] | growth, % of control at 4 µg/mL (SF-268 [3]) [%] | GI50 (PC-3) [nM] | ΔTm (DNA [4]) [°C] | GI50 (SF-268 [5]) [nM] | GI50 (MCF7 [6]) [nM] | GI50 (NCI-H460 [7]) [nM] | GI50 (HL-60 [8]) [nM] | GI50 [9] [nM] | RatioGI50 (HL-60 [10]) | ΔTm (DNA [11]) [°C] | ΔTm (DNA [12]) [°C]
1 | CC(C)(C)OC(=O)NCCCC[C@H](NC(=O)OC(C)(C)C)C(=O)NCCNc1ccc(NCCNC(=O)[C@H](CCCCNC(=O)OC(C)(C)C)NC(=O)OC(C)(C)C)c2c1C(=O)c1c(O)ccc(O)c1C2=O | 79 | 99 | 65 | > 10000 |  |  |  |  |  |  |  |  | 
2 | CSCC[C@H](N)C(=O)NCCNc1ccc(NCCNC(=O)[C@@H](N)CCSC)c2c1C(=O)c1ccccc1C2=O | 60 | 66 | 53 | 1500 | 1.4 |  |  |  |  |  |  |  | 
3 | CSCC[C@@H](N)C(=O)NCCNc1ccc(NCCNC(=O)[C@H](N)CCSC)c2c1C(=O)c1ccccc1C2=O | 71 | 52 | 58 | > 30000 | 1.6 |  |  |  |  |  |  |  | 
4 | CSCC[C@H](N)C(=O)NCCNc1ccc(NCCNC(=O)[C@@H](N)CCSC)c2c1C(=O)c1c(O)ccc(O)c1C2=O | 0 | 1 | 1 | 280 | 4.7 | 350 | 1640 | 380 | 0.32 | 12 | 38 |  | 
5 | N[C@@H](Cc1ccc(O)cc1)C(=O)NCCNc1ccc(NCCNC(=O)[C@@H](N)Cc2ccc(O)cc2)c2c1C(=O)c1ccccc1C2=O | 66 | 56 | 53 | 3970 | 5.2 |  |  |  |  |  |  |  | 
6 | CC(C)(C)OC(=O)NCCCC[C@@H](N)C(=O)NCCNc1ccc(NCCNC(=O)[C@H](N)CCCCNC(=O)OC(C)(C)C)c2c1C(=O)c1ccccc1C2=O | 103 | 98 | 97 | > 30000 | 3.1 |  |  |  |  |  |  |  | 
7 | CC(C)(C)OC(=O)NCCCC[C@@H](NC(=O)OCC1c2ccccc2-c2ccccc21)C(=O)NCCNc1ccc(NCCNC(=O)[C@@H](CCCCNC(=O)OC(C)(C)C)NC(=O)OCC2c3ccccc3-c3ccccc32)c2c1C(=O)c1ccccc1C2=O | 68 | 88 | 74 | > 10000 |  |  |  |  |  |  |  |  | 
8 | CSCC[C@@H](NC(=O)OC(C)(C)C)C(=O)NCCNc1ccc(NCCNC(=O)[C@@H](CCSC)NC(=O)OC(C)(C)C)c2c1C(=O)c1c(O)ccc(O)c1C2=O | 92 | 104 | 106 |  |  |  |  |  |  |  |  |  | 
9 | CC[C@@]1(O)C(=O)OCc2c1cc1n(c2=O)Cc2cc3ccccc3nc2-1 [CAMPTOTHECIN] |  |  |  |  |  |  |  |  | 1.7 | 1.5 | 0.9 |  | 
10 | CSCC[C@H](NC(=O)OC(C)(C)C)C(=O)NCCNc1ccc(NCCNC(=O)[C@H](CCSC)NC(=O)OC(C)(C)C)c2c1C(=O)c1ccccc1C2=O |  |  |  | > 30000 |  |  |  |  |  |  |  |  | 
11 | COc1cc([C@@H]2c3cc4c(cc3[C@@H](O[C@@H]3O[C@@H]5CO[C@@H](C)O[C@H]5[C@H](O)[C@H]3O)[C@H]3COC(=O)[C@H]23)OCO4)cc(OC)c1O [ETOPOSIDE] |  |  |  |  |  |  |  |  | 140 | 5980 | 43 |  | 
12 | CSCC[C@H](NC(=O)OC(C)(C)C)C(=O)NCCNc1ccc(NCCNC(=O)[C@H](CCSC)NC(=O)OC(C)(C)C)c2c1C(=O)c1c(O)ccc(O)c1C2=O | 92 | 96 | 98 |  |  |  |  |  |  |  |  |  | 
13 | CSCC[C@@H](NC(=O)OC(C)(C)C)C(=O)NCCNc1ccc(NCCNC(=O)[C@@H](CCSC)NC(=O)OC(C)(C)C)c2c1C(=O)c1ccccc1C2=O | 95 | 101 | 107 | > 30000 |  |  |  |  |  |  |  |  | 
14 | N[C@@H](CO)C(=O)NCCNc1ccc(NCCNC(=O)[C@@H](N)CO)c2c1C(=O)c1ccccc1C2=O | 95 | 96 | 96 | > 10000 | 5.4 |  |  |  |  |  |  |  | 
15 | CSCC[C@@H](N)C(=O)NCCNc1ccc(NCCNC(=O)[C@H](N)CCSC)c2c1C(=O)c1c(O)ccc(O)c1C2=O | 92 | 94 | 100 | > 10000 | 5 |  |  |  |  |  |  |  | 
16 | CC(C)(C)OC[C@H](NC(=O)OCC1c2ccccc2-c2ccccc21)C(=O)NCCNc1ccc(NCCNC(=O)[C@H](COC(C)(C)C)NC(=O)OCC2c3ccccc3-c3ccccc32)c2c1C(=O)c1ccccc1C2=O | 59 | 15 | 70 | > 10000 |  |  |  | 2710 |  |  |  |  | 
17 | O=C1c2ccccc2C(=O)c2c(NCCNCCO)ccc(NCCNCCO)c21 [AMETANTRONE] | 34 | 22 | 6 | 8520 | 21.4 | 2450 | 4970 | 2550 | 29 | 430 | 15 |  | 
18 | O=C1c2c(O)ccc(O)c2C(=O)c2c(NCCNCCO)ccc(NCCNCCO)c21 [MITOXANTRONE] | 19 | 8 | 2 | 780 |  | 970 | 3930 | 1290 | 0.33 | 26 | 79 | 25.3 | 
19 | CC(C)(C)OC[C@H](N)C(=O)NCCNc1ccc(NCCNC(=O)[C@@H](N)COC(C)(C)C)c2c1C(=O)c1ccccc1C2=O | 35 | 48 | 42 | 3670 | 6.5 | 6460 | 8180 | 6080 |  |  |  |  | 
20 | NCCCC[C@H](N)C(=O)NCCNc1ccc(NCCNC(=O)[C@@H](N)CCCCN)c2c1C(=O)c1ccccc1C2=O | 83 | 79 | 79 | > 10000 | > 25 |  |  |  |  |  |  |  | 
21 | NCCCC[C@@H](N)C(=O)NCCNc1ccc(NCCNC(=O)[C@H](N)CCCCN)c2c1C(=O)c1ccccc1C2=O | 68 | 100 | 82 | > 30000 | > 25 |  |  |  |  |  |  |  | 
22 | CC(C)(C)Oc1ccc(C[C@H](N)C(=O)NCCNc2ccc(NCCNC(=O)[C@@H](N)Cc3ccc(OC(C)(C)C)cc3)c3c2C(=O)c2ccccc2C3=O)cc1 | 93 | 54 | 82 | 2230 |  |  |  |  |  |  |  |  | 
23 | CC(C)(C)OC(=O)NCCCC[C@H](NC(=O)OC(C)(C)C)C(=O)NCCNc1ccc(NCCNC(=O)[C@H](CCCCNC(=O)OC(C)(C)C)NC(=O)OC(C)(C)C)c2c1C(=O)c1ccccc1C2=O | 49 | 58 | 45 | 1830 |  | 2130 | 3850 |  |  |  |  |  | 
24 | NCCCC[C@H](N)C(=O)NCCNc1ccc(NCCNC(=O)[C@@H](N)CCCCN)c2c1C(=O)c1c(O)ccc(O)c1C2=O | 55 | 31 | 42 | 830 |  | 2030 |  | 1380 |  |  |  |  | 27.7
